Legend:
[1] = Selectivity index, ratio of IC50 for mouse J774.1 cells to IC50 for Trypanosoma cruzi Tulahuen 2 epimastigotes; type: toxicity; conditions: read-out: Ratio IC50
Procedure, shortened: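 J774.1 macrophages grown in DMEM with 10% heat-inactivated FCS and allowed to attach 48 h, then exposed 48 h at 37 °C to 12.5–400.0 μM. Triplicates. MTT 0.1 mg/mL for 3 h, read at 560 nm; IC50 by linear regression against the solvent control. SI = IC50 J774.1 / parasite IC50 (Sylvio X-10 amastigotes or Tulahuen 2 epimastigotes, the latter measured by A600 growth inhibition at day 5).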

Salmonella typhimurium [2] = assay: Mutagenic activity in Salmonella typhimurium TA98 at 0.3 to 40 ug/plate by Ames test in presence of mouse liver S9 fraction; type: toxicity, organism-based; conditions: salmonella enterica subsp. enterica serovar typhimurium
Procedure, shortened: (§1)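 Ames plate-incorporation assay with S. typhimurium TA98 in Vogel-Bonner E minimal glucose agar. Toxicity toward the bacteria was checked first. DMSO solutions were run in triplicate at five consecutive third-dilutions, starting at the highest non-toxic dose. Positive controls were 4-nitro-o-phenylenediamine (20.0 μg/plate) and 2-aminofluorene (10.0 μg/plate); DMSO was the negative control. Revertants were counted manually. A compound was called mutagenic when revertants were at least twice the negative control at two or more consecutive doses.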

Salmonella typhimurium [3] = assay: Mutagenic activity in Salmonella typhimurium TA98 at 0.3 to 40 ug/plate by Ames test; type: toxicity, organism-based; conditions: salmonella enterica subsp. enterica serovar typhimurium; procedure, shortened: as §1
Trypanosoma cruzi [4] = assay: Antitrypanosomal activity against Trypanosoma cruzi Tulahuen 2 epimastigotes assessed as growth inhibition after 5 days; type: functional, organism-based; conditions: Trypanosoma cruzi, Tulahuen 2, 120 h
Procedure, shortened: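 Epimastigotes were grown axenically at 28 °C in BHI-tryptose with 5% FBS and seeded from a 5–7 day culture at 1 × 10⁶ cells/mL. Drug from a DMSO stock was added (final DMSO ≤0.4%; the control contained 0.4% DMSO). Duplicates were run. A600 was read at day 5, and % inhibition was calculated relative to day-0 and control readings. IC50 = concentration that halves the absorbance ratio.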

Salmonella typhimurium [5] = assay: Mutagenic activity in Salmonella typhimurium TA100 at 3.09 to 250 ug/plate by Ames test; type: toxicity, organism-based; conditions: salmonella enterica subsp. enterica serovar typhimurium
Procedure, shortened: (§2)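 Direct plate incubation on minimal glucose agar (Vogel-Bonner E). Compound toxicity to the bacteria was checked first. DMSO solutions were tested at five consecutive 3-fold dilutions, starting from the highest non-toxic dose, in triplicate, without metabolic activation. DMSO served as negative control. Revertants were counted manually; mutagenic = revertants at least double the negative control at two or more consecutive doses.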

[6] = Stability of the compound in aqueous solution assessed as compound remaining at 1 mM at pH 6 after 1 hr by TLC analysis; type: physicochemical; conditions: aqueous solution, pH 6; read-out: Stability
Procedure, shortened: (§3)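 DMSO stocks diluted to final 1 mM in KCl·HCl pH 1.0, citrate pH 6.0, Tris·HCl pH 7.4 or borax·HCl pH 9.0 buffer. Incubated 1 h at 37 °C, then ethyl acetate extracts checked by TLC for decomposition products.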

Salmonella typhimurium [7] = assay: Mutagenic activity in Salmonella typhimurium TA100 at 3.09 to 250 ug/plate by Ames test in presence of mouse liver S9 fraction; type: toxicity, organism-based; conditions: salmonella enterica subsp. enterica serovar typhimurium
Procedure, shortened: (§4)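 Plate-incorporation Ames test on minimal glucose agar with 500 μL Aroclor-treated mouse liver S9 added. DMSO solutions were tested at five consecutive 3-fold dilutions from the highest non-toxic dose, in triplicate, with a DMSO negative control. Revertants were counted manually; a compound was scored mutagenic when revertants were at least twice the negative control for two or more consecutive doses.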

Salmonella typhimurium [8] = assay: Mutagenic activity in Salmonella typhimurium TA102 at […] ug/plate by Ames test in presence of mouse liver S9 fraction; type: toxicity, organism-based; conditions: salmonella enterica subsp. enterica serovar typhimurium; procedure, shortened: as §4
Salmonella typhimurium [9] = assay: Mutagenic activity in Salmonella typhimurium TA102 at […] ug/plate by Ames test; type: toxicity, organism-based; conditions: salmonella enterica subsp. enterica serovar typhimurium; procedure, shortened: as §2
Trypanosoma cruzi [10] = assay: Antitrypanosomal activity against Trypanosoma cruzi Sylvio X-10 amastigotes infected in African green monkey Vero cells assessed as eradication of amastigotes after 5 days by Giemsa staining-based assay; type: functional, organism-based; conditions: Sylvio X-10, Vero, 120 h
Procedure, shortened: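 VERO cells in RPMI 1640 with 10% hiFCS were allowed to adhere for 24 h at 37 °C in 5% CO₂, then infected with tissue-derived trypomastigotes at 10:1. Free parasites were washed off after 24 h, and cultures were treated at five compound doses (text gives 72 h / 5 days). Cultures were methanol-fixed and Giemsa-stained, and infected cells were counted among 300. Quadruplicates were run in three independent experiments. IC50/IC90 were obtained by sigmoidal regression.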

[11] = Stability of the compound in aqueous solution assessed as compound remaining at 1 mM at pH 9 after 1 hr by TLC analysis; type: physicochemical; conditions: aqueous solution, pH 9; read-out: Stability; procedure, shortened: as §3
Salmonella typhimurium [12] = assay: Mutagenic activity in Salmonella typhimurium TA1537 at 0.03 to 0.2 ug/plate by Ames test in presence of mouse liver S9 fraction; type: toxicity, organism-based; conditions: salmonella enterica subsp. enterica serovar typhimurium, in the assay text read “0.003 to 0.2 ug/plate” for “0.03 to 0.2 ug/plate”; procedure, shortened: as §4
[13] = Stability of the compound in aqueous solution assessed as compound remaining at 1 mM at pH 1 after 1 hr by TLC analysis; type: physicochemical; conditions: read-out: Stability; procedure, shortened: as §3
Salmonella typhimurium [14] = assay: Mutagenic activity in Salmonella typhimurium TA98 at 6 to 500 ug/plate by Ames test in presence of mouse liver S9 fraction; type: toxicity, organism-based; conditions: salmonella enterica subsp. enterica serovar typhimurium; procedure, shortened: as §1
Salmonella typhimurium [15] = assay: Mutagenic activity in Salmonella typhimurium TA1537 at 0.03 to 0.2 ug/plate by Ames test; type: toxicity, organism-based; conditions: salmonella enterica subsp. enterica serovar typhimurium; procedure, shortened: as §2
Salmonella typhimurium [16] = assay: Mutagenic activity in Salmonella typhimurium TA98 at 6 to 500 ug/plate by Ames test; type: toxicity, organism-based; conditions: salmonella enterica subsp. enterica serovar typhimurium; procedure, shortened: as §1
Salmonella typhimurium [17] = assay: Mutagenic activity in Salmonella typhimurium TA1535 at […] ug/plate by Ames test; type: toxicity, organism-based; conditions: salmonella enterica subsp. enterica serovar typhimurium; procedure, shortened: as §2
[18] = Stability of the compound in aqueous solution assessed as compound remaining at 1 mM at pH 7.4 after 1 hr by TLC analysis; type: physicochemical; conditions: aqueous solution, pH 7.4; read-out: Stability; procedure, shortened: as §3
Trypanosoma cruzi [19] = assay: Antitrypanosomal activity against Trypanosoma cruzi Sylvio X-10 amastigotes infected in African green monkey Vero cells assessed as eradication of amastigotes after 72 hrs by Giemsa staining-based assay; conditions: Sylvio X-10, Vero
Salmonella typhimurium [20] = assay: Mutagenic activity in Salmonella typhimurium TA1535 at […] ug/plate by Ames test in presence of mouse liver S9 fraction; type: toxicity, organism-based; conditions: salmonella enterica subsp. enterica serovar typhimurium; procedure, shortened: as §4

| IC50 (Trypanosoma cruzi [4]) | remaining at 1 h, 1000 µM [6] | IC50 (Trypanosoma cruzi [10]) | remaining at 1 h, 1000 µM [11] | remaining at 1 h, 1000 µM [13] | remaining at 1 h, 1000 µM [18] | IC90 (Trypanosoma cruzi [19]) | SMILES | selectivity ratio [1] | Activity (Salmonella typhimurium [2]) | Activity (Salmonella typhimurium [3]) | Activity (Salmonella typhimurium [5]) | Activity (Salmonella typhimurium [7]) | Activity (Salmonella typhimurium [8]) | Activity (Salmonella typhimurium [9]) | Activity (Salmonella typhimurium [12]) | Activity (Salmonella typhimurium [14]) | Activity (Salmonella typhimurium [15]) | Activity (Salmonella typhimurium [16]) | Activity (Salmonella typhimurium [17]) | Activity (Salmonella typhimurium [20]) |
| --- | --- | --- | --- | --- | --- | --- | --- | --- | --- | --- | --- | --- | --- | --- | --- | --- | --- | --- | --- | --- |
| > 25 µM |  |  |  |  |  |  | C=CCn1c(C)cs\c1=N/N=C/C=C/c1cccs1 | < 7 | Non-toxic | Non-toxic |  |  |  |  |  |  |  |  |  |  |
| > 25 µM | > 95% | 6.3 µM | > 95% | 90% | > 95% | 51 µM | C=CCn1c(C)cs/c1=N/N=C/C=C/c1ccco1 |  |  |  | Non-toxic | Non-toxic | Non-toxic | Non-toxic | Non-toxic | Non-toxic | Non-toxic | Non-toxic | Non-toxic | Non-toxic |

Reference: ChEMBL document CHEMBL3259808, “Optimization of antitrypanosomatid agents: identification of nonmutagenic drug candidates with in vivo activity” (J Med Chem, 2014)
